Measured values as given in PubChem BioAssay AID2646 (Broad Institute, 2010).
Active and inactive are the calls of the source.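 How the source made its calls: active means mean cAMP rise at 10 µM above half of the positive control's rise; inactive means the rest.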

Tested on: human washed platelets, cAMP competitive ELISA, 5 min
Assay: cAMP induction in washed human platelets – cell-based, competitive ELISA, PGE1 reference, single compound, counter-screen for platelet activation inhibitor project, confirmation (AID 2646)
Details: at 10 µM; stronger effect = higher value
Summary of the method: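 System: washed human donor platelets. Buffer or medium: lysis in 0.1 M HCl with 0.5% Triton X-100. Incubation: 5 min platelet exposure to compound or control. Measured by: cAMP competitive ELISA. Repeats: duplicate samples per compound.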

CCCC(=O)Nc1cccc(NC(=O)c2ccccc2Br)c1
cAMP elevation, % of PGE1: 43.9% (inactive)
